This note sets out measurements from ChEMBL document CHEMBL4765247, “Novel mouse GABA uptake inhibitors with enhanced inhibitory activity toward mGAT3/4 and their effect on pain threshold in mice” (Eur J Med Chem, 2020).

Some results are limits rather than exact numbers.

Data set [1] has as its target Sodium- and chloride-dependent GABA transporter 1 (Mus musculus) (UniProt P31648). Description: Displacement of [3H]NO711 from mouse GAT1 expressed in HEK293 cells at 100 uM measured after 40 mins of incubation by LC-ESI-MS-MS method. The class given is cell-based. The settings on record: in the assay text read “NO711” for “[3H]NO711”. An outline of the steps:
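Competitive MS Binding Assay for mGAT1 using NO-711 as a nonlabeled marker, quantified by LC–ESI–MS–MS. Compounds were screened at 100 µM. […] Otherwise, the percentage of remaining binding at 100 µM is given.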

The nature of data set [2]: Lipophilicity, logP of the compound by UPLC-MS method. The class given is physicochemical. The settings on record: octanol/water. An outline of the steps:
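LogP measured by UPLC on a BEH C18 column (2.1 × 100 mm, 1.7 µm, with C18 pre-column) coupled to an ESI tandem quadrupole MS. The method was calibrated with reference compounds of established logP values.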

The target in a further data set is T1, GABA transporter 4 (Mus musculus, UniProt P31650).
T1 sequence (P31650 whole entry): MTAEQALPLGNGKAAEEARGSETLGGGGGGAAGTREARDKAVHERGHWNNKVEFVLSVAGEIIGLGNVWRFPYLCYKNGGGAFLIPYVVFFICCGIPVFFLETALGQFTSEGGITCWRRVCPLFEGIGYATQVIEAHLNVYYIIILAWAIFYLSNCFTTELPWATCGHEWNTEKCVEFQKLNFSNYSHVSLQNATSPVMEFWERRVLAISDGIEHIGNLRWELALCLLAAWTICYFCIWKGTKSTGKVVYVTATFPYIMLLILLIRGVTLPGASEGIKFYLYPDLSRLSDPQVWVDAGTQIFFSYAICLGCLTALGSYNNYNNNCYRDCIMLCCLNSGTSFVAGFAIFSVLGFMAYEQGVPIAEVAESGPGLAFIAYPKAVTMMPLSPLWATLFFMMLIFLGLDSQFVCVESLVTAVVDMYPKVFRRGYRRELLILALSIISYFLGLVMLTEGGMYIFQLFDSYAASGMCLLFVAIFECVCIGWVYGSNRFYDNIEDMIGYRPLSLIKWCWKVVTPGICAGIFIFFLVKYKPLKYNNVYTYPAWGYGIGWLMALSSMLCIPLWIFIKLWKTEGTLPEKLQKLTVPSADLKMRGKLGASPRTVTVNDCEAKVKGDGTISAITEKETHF
The experiment in a line: Inhibition of mouse GAT4 expressed in HEK293 cell line assessed as inhibition of [3H]GABA uptake measured after 35 mins by liquid scintillation method. It is filed as cell-based. The procedure, abridged:
(§1)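 Otherwise, the remaining uptake at 100 µM is reported as a percentage. Values without SEM come from a single triplicate experiment.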

Data set [3] deals with Sodium- and chloride-dependent GABA transporter 1 (Mus musculus, UniProt P31648). The experiment in a line: Inhibition of mouse GAT1 expressed in HEK293 cell line assessed as inhibition of [3H]GABA uptake measured after 35 mins by liquid scintillation method. It is filed as cell-based. An outline of the steps:
as §1

`Cc1ccsc1C(=CCCN(C)C(CC(C)O)C(=O)NCc1ccccc1)c1sccc1C` (racemic; form 1) [listing 1 of 2 here] yielded a residual activity in data set [1] of 82%.

`Cc1ccsc1C(=CCCN(C)C(CC(C)O)C(=O)NCc1ccccc1Cl)c1sccc1C` (racemic; form 2) registered a logP in data set [2] of 5.67. The pIC50 on GABA transporter 4 (hek293) turned out to be 5.02.

In the case of `Cc1ccsc1C(=CCCN(C)C(CC(C)O)C(=O)NCc1ccccc1)c1sccc1C` (racemic; form 1) [listing 2 of 2 here], the logP in data set [2] (read-out: logP) worked out at 5.64. Also, the IC50 on GABA transporter 4 was 3.89 µM; in data set [3], 13.2 µM.

Regarding `Cc1ccsc1C(=CCCN(C)C(CC(C)O)C(=O)NCc1ccc(F)cc1)c1sccc1C` (racemic; form 1) [listing 1 of 2 here], the lipophilicity (logP) in data set [2] (read-out: logP) came to 5.51. Moreover, the IC50 on GABA transporter 4 is 17.8 µM; in data set [3], 66.1 µM.

On to `Cc1ccsc1C(=CCCN(C)C1CCc2onc(O)c2C1)c1sccc1C` (stereo not drawn), for which the IC50 on GABA transporter 4 is over 302 µM; in data set [3] it was 7.08 µM.

For the compound `Cc1ccsc1C(=CCCN(C)C(CCO)C(=O)NCc1ccccc1)c1sccc1C` (stereo not drawn), the log partition coefficient (logP) in data set [2] (read-out: logP) amounted to 5.71. Further, the IC50 is 10.2 µM on GABA transporter 4 and 15.8 µM in data set [3]. In data set [1], this compound came in with a residual activity of 60%.

As for `Cc1ccsc1C(=CCCN(C)C(CC(C)O)C(=O)NCc1ccc(F)cc1)c1sccc1C` (racemic; form 2) [listing 1 of 2 here], the IC50 at GABA transporter 4 was 29.5 µM; in data set [3], 85.1 µM.

As to `CC(=O)NCCC(C(=O)NCc1ccccc1Cl)N(C)CCC=C(c1sccc1C)c1sccc1C` (stereo not drawn), in data set [2] (read-out: logP), the logP came out at 6.46. Moreover, the IC50 was 6.17 µM at GABA transporter 4 and 8.71 µM in data set [3]. The residual activity in data set [1] turned out to be 68%.

As for `Cc1ccsc1C(=CCCN(C)C(CO)C(=O)NCc1ccc(C(F)(F)F)cc1)c1sccc1C` (stereo not drawn), the IC50 on GABA transporter 4 was 17 µM; in data set [3], 13.5 µM. Besides, the residual activity in data set [1] came out at 92%.

Turning to `Cc1ccsc1C(=CCCN(C)C(CC(C)O)C(=O)NCc1ccc(Cl)cc1)c1sccc1C` (stereo in doubt), in data set [2] (read-out: logP), the logP stood at 5.99. Moreover, at GABA transporter 4, the IC50 was 28.8 µM.

`Cc1ccsc1C(=CCCN(C)C(CC(C)O)C(=O)NCc1ccc(Cl)cc1)c1sccc1C` (mixture of isomers) [listing 1 of 2 here] returned a residual activity in data set [1] of 91%.

Regarding `Cc1ccsc1C(=CCCN(C)C(CC(C)O)C(=O)NCc1ccc(Cl)cc1)c1sccc1C` (mixture of isomers) [listing 2 of 2 here], the logP in data set [2] was determined as 6.77. The IC50 on GABA transporter 4 is 13.2 µM; in data set [3] it was 57.5 µM.

On to `Cc1ccc(CNC(=O)C(CC(C)O)N(C)CCC=C(c2sccc2C)c2sccc2C)cc1` (racemic) [listing 1 of 2 here], for which the residual activity in data set [1] was 79%.

As for `O=C(O)C1=CCCN(CCO/N=C/c2ccccc2-c2ccc(Cl)cc2Cl)C1`, the IC50 at GABA transporter 4 is 85.1 µM.

Regarding `Cc1ccsc1C(=CCCN(C)C(CC(C)O)C(=O)NCc1ccc(F)cc1)c1sccc1C` (racemic; form 1) [listing 2 of 2 here], in data set [1], the residual activity came to 78%.

Take `Cc1ccsc1C(=CCCN(C)C(CC(C)O)C(=O)NCc1ccccc1Cl)c1sccc1C` (racemic; form 1): the logP in data set [2] (read-out: logP) was 5.95. Further, at GABA transporter 4, the IC50 was 9.55 µM.

Compound `Cc1ccc(CNC(=O)C(CC(C)O)N(C)CCC=C(c2sccc2C)c2sccc2C)cc1` (stereo in doubt) [listing 1 of 2 here] yielded a residual activity in data set [1] of 72%.

`Cc1ccsc1C(=CCCN(C)C(CC(C)O)C(=O)NCc1ccccc1)c1sccc1C` (racemic; form 2) [listing 1 of 2 here] gave a residual activity in data set [1] of 59%.

For the compound `Cc1ccsc1C(=CCCN(C)C(CC(C)O)C(=O)NCc1ccc(F)cc1)c1sccc1C` (racemic; form 2) [listing 2 of 2 here], the residual activity in data set [1] was 70%.

The compound `Cc1ccsc1C(=CCCN(C)C(CC(C)O)C(=O)NCc1ccccc1)c1sccc1C` (racemic; form 2) [listing 2 of 2 here] displayed a logP in data set [2] of 6.22. For the same compound, the IC50 on GABA transporter 4 was 18.6 µM; in data set [3], 23.4 µM.

With `Cc1ccc(CNC(=O)C(CC(C)O)N(C)CCC=C(c2sccc2C)c2sccc2C)cc1` (racemic) [listing 2 of 2 here], the IC50 on GABA transporter 4 is 5.5 µM; in data set [3], 12.3 µM.

For `Cc1ccc(CNC(=O)C(CC(C)O)N(C)CCC=C(c2sccc2C)c2sccc2C)cc1` (stereo in doubt) [listing 2 of 2 here], the log partition coefficient (logP) in data set [2] (read-out: logP) worked out at 6.15. Moreover, the IC50 at GABA transporter 4 was 7.08 µM; in data set [3], 25.1 µM.

Consider `NCC(O)C(=O)O` (stereo not drawn), for which the IC50 at GABA transporter 4 is 5.01 µM; in data set [3] it was 2510 µM.

As usually defined, the residual activity is the activity still measured, relative to the control. Read a low residual activity as little activity left. The term logP denotes a log measure of how a compound divides between an organic and an aqueous phase. One may read the pIC50 as the IC50 on a negative log10 scale, so that one unit is a factor of ten. For orientation: IC50 means the concentration that inhibits the measured activity by half.
